What was measured:
Assay type in all cases: cell-based
[1] = target: T1, 5-hydroxytryptamine receptor 6 (Homo sapiens, UniProt P50406); assay: Inhibitory concentration against human 5-hydroxytryptamine 6 receptor transfected in HeLa cells in cAMP assay
Procedure, shortened: (§1)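 Human 5-HT6 receptor stably transfected into HeLa cells. Cells were washed with Krebs buffer, then preincubated for 5 min at 37°C in Krebs with 500 µM IBMX. They were then exposed to test compound (0.1–10,000 nM) for 10 min at 37°C. The reaction was stopped with 0.5 M perchloric acid, and intracellular cAMP was measured by scintillation proximity radioimmunoassay.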

[2] = target: T1, 5-hydroxytryptamine receptor 6; assay: Inhibitory potency against human 5-hydroxytryptamine 6 receptor transfected in HeLa cells in cAMP assay; procedure, shortened: as §1
[3] = target: T1, 5-hydroxytryptamine receptor 6; assay: Binding affinity against human 5-hydroxytryptamine 6 receptor transfected in HeLa cells
[4] = target: T1, 5-hydroxytryptamine receptor 6; assay: Percent inhibitory activity against human 5-hydroxytryptamine 6 receptor transfected in HeLa cells at 1 uM

T1 sequence (P50406 whole entry): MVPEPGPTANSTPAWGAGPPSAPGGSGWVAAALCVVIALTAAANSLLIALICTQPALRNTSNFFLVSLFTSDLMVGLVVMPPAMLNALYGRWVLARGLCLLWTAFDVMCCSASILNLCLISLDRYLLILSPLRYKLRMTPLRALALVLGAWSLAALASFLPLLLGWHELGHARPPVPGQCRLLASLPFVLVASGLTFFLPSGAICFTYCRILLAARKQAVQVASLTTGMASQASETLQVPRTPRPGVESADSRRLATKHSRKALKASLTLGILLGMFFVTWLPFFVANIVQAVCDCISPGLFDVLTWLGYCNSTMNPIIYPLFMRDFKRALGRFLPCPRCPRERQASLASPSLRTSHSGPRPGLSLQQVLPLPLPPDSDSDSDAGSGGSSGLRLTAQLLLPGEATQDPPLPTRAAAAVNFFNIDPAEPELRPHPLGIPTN

IC50 [1] [nM]	Imax [2] [%]	Ki [3] [nM]	inhibition [4] [%]	SMILES
47	97	3.7		CN(C)CCn1cc(S(=O)(=O)c2cccc3ccccc23)c2ccccc21
			55	COc1ccc2c(c1)c(S(=O)(=O)c1ccccc1)cn2CCN1CCCCC1
359	97	5.7		CNCCn1cc(S(=O)(=O)c2cccc3ccccc23)c2ccccc21
			42	CN(C)CCn1cc(S(=O)(=O)c2ccccc2)c2ccc(C#N)cc21
		15.5		CNCCn1cc(S(=O)(=O)c2ccccc2)c2ccccc21
			78	COc1ccc2c(S(=O)(=O)c3ccccc3)cn(CCN)c2c1
792	100			CN(C)CCn1cc(S(=O)(=O)c2ccccc2OC(F)(F)F)c2ccccc21
			86	COc1ccc2c(c1)c(S(=O)(=O)c1ccccc1)cn2CCN
		27		NCCn1cc(S(=O)(=O)c2ccccc2)c2cc(F)ccc21

SMILES	IC50 [1] [nM]	Imax [2] [%]	Ki [3] [nM]	inhibition [4] [%]
CNCCc1cn(S(=O)(=O)c2ccccc2)c2ccccc12			5	
COc1cccc2c(S(=O)(=O)c3ccccc3)cn(CCN(C)C)c12	23	80.5		
NCCc1cn(S(=O)(=O)c2ccccc2)c2ccccc12			10.3	
